Each structure is given as a SMILES string.

Assay [1] addresses T1, Cannabinoid receptor 1 (Homo sapiens, UniProt P21554). As to the kind of experiment: Displacement of [3H]SR-141,716A from human Cannabinoid receptor 1 (CB1 receptor) expressed in CHO cells at 10 uM. It counts as cell-based. The procedure, abridged:
(§1)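 Membranes (40 µg) from CHO cells stably expressing human CB1 or CB2, with 1 nM [3H]SR141716A (CB1) or 1 nM [3H]CP-55,940 (CB2), and compound at 10 µM. Incubated 1 h at 30 °C in Tris-HCl pH 7.4 with MgCl2, EDTA and 0.5% BSA. Nonspecific binding defined with 10 µM HU-210. Bound ligand recovered on PEI-treated GF/B filters for scintillation counting; reported as % radioligand displaced.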
For orientation: In a radioligand displacement assay an active substance lowers the binding of a labelled ligand.

For assay [2], the target named is Cannabinoid receptor 2 (Homo sapiens) (UniProt P34972). As to the kind of experiment: Displacement of [3H]CP-55940 from human CB2 receptor expressed in CHO cells at 10 uM. It counts as cell-based. The procedure, abridged:
as §1

For assay [3], the target named is T1, Cannabinoid receptor 1. As to the kind of experiment: Inhibition of [3H]SR-141,716A binding to human CB1 receptor expressed in CHO cells. It counts as cell-based. The gist of the method:
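Competition curves on hCB1-CHO membranes (40 µg) with 1 nM [3H]SR141716A and varying compound concentrations, up to 10^-5 M. Incubated 1 h at 30 °C, pH 7.4, 0.5% BSA; final DMSO below 0.1%. Nonspecific binding defined with 10 µM HU-210; filtration, then counting. Ki derived from IC50 by nonlinear fitting and Cheng-Prusoff (Kd 1.13 nM). Mean ± SEM of at least four experiments, each in duplicate.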

In assay [4] the target is T1, Cannabinoid receptor 1. In words: biochemical. It counts as cell-based, CHO.
The target in assay [5] is T1, Cannabinoid receptor 1. To be noted: CHO, at 10 µM.
The target of assay [6] is T1, Cannabinoid receptor 1. To be noted: CHO, 10 uM.

T1 sequence (P21554 whole entry): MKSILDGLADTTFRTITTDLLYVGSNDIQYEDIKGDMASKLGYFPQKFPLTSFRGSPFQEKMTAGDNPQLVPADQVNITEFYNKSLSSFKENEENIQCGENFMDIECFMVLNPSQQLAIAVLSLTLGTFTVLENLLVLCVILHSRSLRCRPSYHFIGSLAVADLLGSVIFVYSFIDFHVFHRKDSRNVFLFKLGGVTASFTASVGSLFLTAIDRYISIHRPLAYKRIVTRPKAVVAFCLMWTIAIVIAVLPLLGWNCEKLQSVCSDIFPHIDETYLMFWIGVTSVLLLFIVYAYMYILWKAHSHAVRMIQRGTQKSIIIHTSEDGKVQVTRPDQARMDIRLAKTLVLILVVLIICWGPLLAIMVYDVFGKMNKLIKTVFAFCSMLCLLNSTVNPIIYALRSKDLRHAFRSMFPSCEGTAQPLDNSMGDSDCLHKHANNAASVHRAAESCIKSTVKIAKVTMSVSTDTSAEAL
Chain of Cannabinoid receptor 2 (Homo sapiens) (P34972 whole entry): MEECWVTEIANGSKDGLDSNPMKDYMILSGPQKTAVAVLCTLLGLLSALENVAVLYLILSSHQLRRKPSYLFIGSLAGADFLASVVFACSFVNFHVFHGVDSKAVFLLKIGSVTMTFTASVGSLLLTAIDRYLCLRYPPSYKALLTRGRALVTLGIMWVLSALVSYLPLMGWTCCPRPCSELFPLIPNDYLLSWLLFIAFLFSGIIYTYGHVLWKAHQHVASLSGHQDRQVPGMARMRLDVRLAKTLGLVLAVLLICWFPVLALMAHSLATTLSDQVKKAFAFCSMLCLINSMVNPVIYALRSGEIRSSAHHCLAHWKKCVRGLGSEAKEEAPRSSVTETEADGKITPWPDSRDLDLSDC

For `CCCCCCN1C(=O)C(c2ccc(Br)cc2)(c2ccc(Br)cc2)NC1=S`, the Displacement on Cannabinoid receptor 1 [1] was 45.5%; in assay [2], less than 10%.

Broadly, the Ki is the dissociation constant of the complex between target and ligand, obtained from inhibition or displacement. A low value points to a stronger hold on the target. Consider `O=C1N(CCc2ccccc2)C(=S)NC1(c1ccc(Br)cc1)c1ccc(Br)cc1`, for which the results for the Displacement (on Cannabinoid receptor 1 [1]; in assay [2]) were 54.6% and less than 10%, respectively. This compound also showed a Ki on Cannabinoid receptor 1 [3] of more than 10 µM.

For the compound `CCCCCCCN1C(=O)C(c2ccc(Cl)cc2)(c2ccc(Cl)cc2)NC1=S`, the Displacement is 67.8% on Cannabinoid receptor 1 [1] and less than 10% in assay [2].

As to `O=C1N(Cc2ccccc2)C(=S)NC1(c1ccc(Cl)cc1)c1ccc(Cl)cc1`, the Displacement at Cannabinoid receptor 1 [1] was 74.2%; in assay [2], less than 15%. This compound returned a Ki on Cannabinoid receptor 1 [4] of 2.19 µM. Besides, on Cannabinoid receptor 1 [5], the Decrease is -74%.

As for `C=CCN1C(=O)C(c2ccccc2)(c2ccccc2)NC1=S`, the Displacement at Cannabinoid receptor 1 [1] was 40%; in assay [2], less than 15%.

On to `CCCCCCCCN1C(=O)C(c2ccc(Br)cc2)(c2ccc(Br)cc2)NC1=S`, for which the Displacement at Cannabinoid receptor 1 [1] is 23.4%; in assay [2] it was less than 10%.

In the case of `CCCCN1C(=O)NC(c2ccc(Br)cc2)(c2ccc(Br)cc2)C1=O`, the Decrease on Cannabinoid receptor 1 [5] is -74%.

For `CCCCCCCCN1C(=O)C(c2ccc(Cl)cc2)(c2ccc(Cl)cc2)NC1=S`, the figures for the Displacement (at Cannabinoid receptor 1 [1]; in assay [2]) were 36.6% and less than 10%, respectively.

In the case of `CC(C)CN1C(=O)C(c2ccc(Br)cc2)(c2ccc(Br)cc2)NC1=S`, the Displacement on Cannabinoid receptor 1 [1] was 76.3%; in assay [2], less than 20%. This compound returned a Ki at Cannabinoid receptor 1 [4] of 1.78 µM. Besides, the Decrease on Cannabinoid receptor 1 [5] is -74%.

With `CC(C)N1C(=O)C(c2ccc(Br)cc2)(c2ccc(Br)cc2)NC1=S`, the Displacement on Cannabinoid receptor 1 [1] was 91.7%; in assay [2] it was less than 15%. Besides, the Ki at Cannabinoid receptor 1 [4] was determined as 3.63 µM.

Turning to `CCN1C(=O)C(c2ccc(Br)cc2)(c2ccc(Br)cc2)NC1=S`, the Displacement at Cannabinoid receptor 1 [1] was 90.9%; in assay [2], less than 20%. Moreover, the Ki at Cannabinoid receptor 1 [4] was 2.19 µM.

`CCCCCCCCN1C(=O)C(c2ccccc2)(c2ccccc2)NC1=S`: the results for the Displacement (on Cannabinoid receptor 1 [1]; in assay [2]) were 38.8% and less than 20%, respectively.

Consider `CCCCN1C(=O)C(c2ccccc2)(c2ccccc2)NC1=S`, for which the Displacement was 42.8% on Cannabinoid receptor 1 [1] and less than 10% in assay [2].

On Cannabinoid receptor 1 [6], `CCCCCCC(C)(C)c1cc(O)c2c(c1)OC(C)(C)[C@H]1CC=C(CO)C[C@H]21` [DEXANABINOL] gave an Increase of 130%. This compound also had a Ki on Cannabinoid receptor 1 [4] of 0.0186 µM.

With `CCN1C(=O)C(c2ccccc2)(c2ccccc2)NC1=S`, the Displacement was 40% at Cannabinoid receptor 1 [1] and less than 10% in assay [2].

Turning to `C=CCN1C(=O)C(c2ccc(Br)cc2)(c2ccc(Br)cc2)NC1=S`, the results for the Displacement (at Cannabinoid receptor 1 [1]; in assay [2]) were 87.2% and less than 15%, respectively. For the same compound, the affinity at Cannabinoid receptor 1 [4] corresponds to a Ki of 0.871 µM. Besides, on Cannabinoid receptor 1 [5], the Decrease is -74%.

Turning to `COCCCN1C(=O)C(c2ccccc2)(c2ccccc2)NC1=S`, the Displacement on Cannabinoid receptor 1 [1] is 29.4%; in assay [2] it was less than 15%.

Turning to `O=C1N(Cc2ccccc2)C(=S)NC1(c1ccc(Br)cc1)c1ccc(Br)cc1`, the values for the Displacement (at Cannabinoid receptor 1 [1]; in assay [2]) were 76% and less than 10%, respectively. In addition, the affinity at Cannabinoid receptor 1 [4], expressed as Ki, was 0.993 µM. In addition, the Decrease on Cannabinoid receptor 1 [5] was -74%.

For the compound `CC(C)CN1C(=O)C(c2ccc(Cl)cc2)(c2ccc(Cl)cc2)NC1=S`, the Displacement on Cannabinoid receptor 1 [1] is 76.1%; in assay [2], less than 20%. This compound also came in with a Ki on Cannabinoid receptor 1 [4] of 2.09 µM. Further, at Cannabinoid receptor 1 [5], the Decrease was -74%.

In the case of `O=C1N(Cc2ccco2)C(=S)NC1(c1ccccc1)c1ccccc1`, the Displacement on Cannabinoid receptor 1 [1] is 59.2%; in assay [2], less than 15%.

For `C=CCN1C(=O)C(c2ccc(I)cc2)(c2ccc(I)cc2)NC1=S`, the Displacement was 94.2% at Cannabinoid receptor 1 [1] and less than 20% in assay [2]. On Cannabinoid receptor 1 [4], this compound showed a Ki of 0.589 µM. In addition, on Cannabinoid receptor 1 [5], the Decrease is -74%.

Turning to `O=C1N(CCc2ccccc2)C(=S)NC1(c1ccccc1)c1ccccc1`, the results for the Displacement (on Cannabinoid receptor 1 [1]; in assay [2]) were 29.3% and less than 10%, respectively.

As for `CCCCCCN1C(=O)C(c2ccccc2)(c2ccccc2)NC1=S`, the Displacement at Cannabinoid receptor 1 [1] was 38.5%; in assay [2], less than 10%.

As for `CC(C)CN1C(=O)C(c2ccccc2)(c2ccccc2)NC1=S`, the Displacement is 34.6% on Cannabinoid receptor 1 [1] and less than 10% in assay [2].

On to `CCCCCCCN1C(=O)C(c2ccccc2)(c2ccccc2)NC1=S`, for which the figures for the Displacement (on Cannabinoid receptor 1 [1]; in assay [2]) were 28.8% and less than 10%, respectively.

Consider `CCCCN1C(=O)NC(c2ccc(I)cc2)(c2ccc(I)cc2)C1=O`, for which, at Cannabinoid receptor 1 [4], the Ki turned out to be 1.82 µM. Moreover, the Decrease on Cannabinoid receptor 1 [5] was -74%.

`O=C1N(CCCO)C(=S)NC1(c1ccccc1)c1ccccc1`: the Displacement on Cannabinoid receptor 1 [1] is 20.8%; in assay [2], less than 10%.

Take `O=C1N(Cc2ccccc2)C(=S)NC1(c1ccccc1)c1ccccc1`: the Displacement is 44.7% at Cannabinoid receptor 1 [1] and less than 10% in assay [2].

For `O=C1N(CCc2ccccc2)C(=S)NC1(c1ccc(Cl)cc1)c1ccc(Cl)cc1`, the Displacement was 79.4% at Cannabinoid receptor 1 [1] and less than 15% in assay [2]. In addition, affinity on Cannabinoid receptor 1 [4] was put at a Ki of 3.8 µM.

Turning to `CCCCCCCN1C(=O)C(c2ccc(Br)cc2)(c2ccc(Br)cc2)NC1=S`, the values for the Displacement (on Cannabinoid receptor 1 [1]; in assay [2]) were 34.2% and less than 10%, respectively.

With `CCCCN1C(=O)C(c2ccc(Br)cc2)(c2ccc(Br)cc2)NC1=S`, the Displacement was 73.8% on Cannabinoid receptor 1 [1] and less than 15% in assay [2]. Further, the Ki at Cannabinoid receptor 1 [4] was 1.41 µM.

Consider `CCCCN1C(=O)C(c2ccc(I)cc2)(c2ccc(I)cc2)NC1=S`, for which the results for the Displacement (at Cannabinoid receptor 1 [1]; in assay [2]) were 77.4% and less than 20%, respectively. For the same compound, at Cannabinoid receptor 1 [4], the affinity corresponds to a Ki of 0.724 µM. In addition, the Decrease on Cannabinoid receptor 1 [5] is -74%.

For the compound `C=CCN1C(=O)NC(c2ccc(I)cc2)(c2ccc(I)cc2)C1=O`, on Cannabinoid receptor 1 [5], the Decrease is -74%.

For `O=C1NC(c2ccc(Br)cc2)(c2ccc(Br)cc2)C(=O)N1Cc1ccccc1`, the Decrease at Cannabinoid receptor 1 [5] was -74%.

As to `CC(C)N1C(=O)C(c2ccccc2)(c2ccccc2)NC1=S`, the Displacement on Cannabinoid receptor 1 [1] is 42.8%; in assay [2] it was less than 10%.

For the origin of these results see ChEMBL document CHEMBL1145211, “Substituted 5,5'-diphenyl-2-thioxoimidazolidin-4-one as CB1 cannabinoid receptor ligands: synthesis and pharmacological evaluation” (J Med Chem, 2005).
